From ChEMBL document CHEMBL4359877, “Identification of benzothiazinones containing an oxime functional moiety as new anti-tuberculosis agents” (Eur J Med Chem, 2019)

Columns and labels:
[1] = Mutagenicity in Salmonella typhimurium TA100 in presence of S9 fraction by mini-Ames test; assay type: toxicity, subcellular; details: salmonella enterica subsp. enterica serovar typhimurium
[2] = system: Mycobacterium tuberculosis; test: Antimycobacterial activity against Mycobacterium tuberculosis H37Rv assessed as reduction in bacterial cell growth at 32 ug/ml by Low-oxygen recovery assay; assay type: functional
[3] = Cmax in Sprague-Dawley rat at 25 mg/kg, po measured upto 24 hrs by HPLC analysis; assay type: ADME, organism-based; set-up: dose 25 mg/kg, route oral; details: in vivo
Procedure, shortened: (§1)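 SD rats, 180–220 g; single intravenous dose 2.5 mg/kg or oral doses of 25, 50 or 200 mg/kg, n = 6, half of each sex. Serum sampling, acetonitrile deproteinisation and HPLC quantification followed the mouse procedure. Parameters derived from concentration–time data; F% obtained from the oral and IV exposures.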

[4] = system: Mycobacterium tuberculosis; test: Antimycobacterial activity against Mycobacterium tuberculosis H37Rv ATCC 27294 assessed as reduction in bacterial cell growth incubated for 7 days by microplate alamar blue assay; assay type: functional; details: H37Rv ATCC 27294, 168 h
Procedure, shortened: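 MABA: H37Rv or clinical MDR isolates (resistant to INH and RFP, Beijing Chest Hospital patients) grown to late log phase in 7H9 with glycerol, Tween 80 and ADC, washed, filtered and frozen. Two-fold compound dilutions with 2 × 10⁵ CFU per well, 37 °C; Alamar blue plus Tween 80 added on day 7, fluorescence (ex 530/em 590) read after 16–24 h. MIC = lowest concentration giving ≥90% fluorescence reduction versus mean of bacterium-only controls; RIF and INH as positive controls.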

[5] = Oral bioavailability in Sprague-Dawley rat at 50 mg/kg measured upto 24 hrs by HPLC analysis; assay type: ADME, organism-based; details: in vivo; procedure, shortened: as §1
[6] = Mutagenicity in Salmonella typhimurium TA100 in absence of S9 fraction by mini-Ames test; assay type: toxicity; details: salmonella enterica subsp. enterica serovar typhimurium
[7] = AUC (0 to infinity) in Sprague-Dawley rat at 25 mg/kg, po by HPLC analysis; assay type: ADME, organism-based; set-up: dose 25 mg/kg, route oral, time infinity; details: in vivo; procedure, shortened: as §1
Cytochrome P450 3A4 = Cytochrome P450 3A4 (Homo sapiens, UniProt P08684); test: Inhibition of CYP3A4 (unknown origin); assay type: ADME
Chain of Cytochrome P450 3A4 (P08684 whole entry): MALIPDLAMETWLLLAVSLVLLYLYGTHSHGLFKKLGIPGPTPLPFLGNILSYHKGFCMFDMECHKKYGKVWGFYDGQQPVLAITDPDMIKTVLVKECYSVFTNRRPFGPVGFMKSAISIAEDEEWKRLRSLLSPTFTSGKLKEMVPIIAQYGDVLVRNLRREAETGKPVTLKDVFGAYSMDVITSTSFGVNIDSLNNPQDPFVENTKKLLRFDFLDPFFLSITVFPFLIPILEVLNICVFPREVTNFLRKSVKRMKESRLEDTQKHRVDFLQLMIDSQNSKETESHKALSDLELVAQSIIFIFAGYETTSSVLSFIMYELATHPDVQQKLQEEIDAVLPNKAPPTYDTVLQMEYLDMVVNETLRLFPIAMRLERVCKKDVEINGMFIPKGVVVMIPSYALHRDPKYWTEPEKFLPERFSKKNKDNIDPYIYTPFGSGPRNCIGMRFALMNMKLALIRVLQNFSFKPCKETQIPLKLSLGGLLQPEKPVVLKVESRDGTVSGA

[8] = AUC (0 to infinity) in Sprague-Dawley rat at 200 mg/kg, po by HPLC analysis; assay type: ADME, organism-based; set-up: dose 200 mg/kg, route oral, time infinity; details: in vivo; procedure, shortened: as §1
[9] = Half life in Sprague-Dawley rat at 50 mg/kg, po measured upto 24 hrs by HPLC analysis; assay type: ADME, organism-based; details: in vivo; procedure, shortened: as §1
[10] = Oral bioavailability in Sprague-Dawley rat at 200 mg/kg measured upto 24 hrs by HPLC analysis; assay type: ADME, organism-based; details: in vivo; procedure, shortened: as §1
Cytochrome P450 2C9 = Cytochrome P450 2C9 (Homo sapiens, UniProt P11712); test: Inhibition of CYP2C9 (unknown origin); assay type: ADME
Chain of Cytochrome P450 2C9 (P11712 whole entry): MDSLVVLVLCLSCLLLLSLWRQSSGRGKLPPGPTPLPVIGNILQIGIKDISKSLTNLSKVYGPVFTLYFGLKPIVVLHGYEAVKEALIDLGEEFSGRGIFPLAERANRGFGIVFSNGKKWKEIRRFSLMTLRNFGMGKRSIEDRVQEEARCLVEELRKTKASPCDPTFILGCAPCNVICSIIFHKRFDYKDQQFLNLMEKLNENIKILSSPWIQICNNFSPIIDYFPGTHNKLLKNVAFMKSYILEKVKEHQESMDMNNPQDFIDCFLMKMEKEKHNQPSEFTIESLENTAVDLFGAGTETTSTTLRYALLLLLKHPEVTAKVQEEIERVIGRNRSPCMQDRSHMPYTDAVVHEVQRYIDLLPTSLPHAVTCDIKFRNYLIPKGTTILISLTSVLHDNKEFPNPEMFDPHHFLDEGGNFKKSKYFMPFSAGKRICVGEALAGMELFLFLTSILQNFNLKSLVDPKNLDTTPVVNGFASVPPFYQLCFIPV

[11] = system: Mycobacterium tuberculosis; test: Antituberculosis activity against Mycobacterium tuberculosis H37Rv infected in BALB/C mouse assessed as colony forming unit in lungs at 25 mg/kg, po administered once daily via gavage for 5 days per week for 3 weeks starting from 10 days post-infection (reference value: 6.44 +/- 0.34); assay type: functional
[12] = Cytotoxicity against African green monkey Vero cells assessed as reduction in cell viability; assay type: cell-based; details: chlorocebus sabaeus
[13] = Cmax in Sprague-Dawley rat at 2.5 mg/kg, iv measured upto 24 hrs by HPLC analysis; assay type: ADME, organism-based; set-up: dose 2.5 mg/kg, route intravenous; details: in vivo; procedure, shortened: as §1
[14] = AUC (0 to infinity) in Sprague-Dawley rat at 50 mg/kg, po by HPLC analysis; assay type: ADME, organism-based; set-up: dose 50 mg/kg, time infinity, route oral; details: in vivo; procedure, shortened: as §1
[15] = Tmax in Sprague-Dawley rat at 200 mg/kg, po measured upto 24 hrs by HPLC analysis; assay type: ADME, organism-based; details: in vivo; procedure, shortened: as §1
[16] = Tmax in Sprague-Dawley rat at 50 mg/kg, po measured upto 24 hrs by HPLC analysis; assay type: ADME, organism-based; details: in vivo; procedure, shortened: as §1
[17] = Cmax in ICR mouse at 25 mg/kg, po measured upto 24 hrs by HPLC analysis; assay type: ADME, organism-based; set-up: dose 25 mg/kg, route oral; details: in vivo
Procedure, shortened: (§2)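 Female SPF ICR mice, 18–22 g, fasted overnight, 3 per group; single oral dose 25 mg/kg as suspension in 0.5% CMC. Jugular vein blood drawn at 0.25, 0.5, 1, 2, 4, 6, 8 and 24 h; serum deproteinised with acetonitrile, dried, redissolved and quantified by HPLC. AUC, t1/2, Cmax and Tmax taken directly from concentration–time data.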

[18] = Oral bioavailability in Sprague-Dawley rat at 25 mg/kg measured upto 24 hrs by HPLC analysis; assay type: ADME, organism-based; details: in vivo; procedure, shortened: as §1
[19] = Acute toxicity in Sprague-Dawley rat assessed as death at 2 g/kg, po measured continuously for first 4 hrs followed by every 1 hr for next 24 hrs and subsequent 8 hrs interval for 7 days; assay type: organism-based; details: in vivo, 2000 mg/kg
Procedure, shortened: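 SD rats, 180–220 g, randomised, ten per group, food withheld overnight. Single oral dose of 2 g/kg suspended in 5% CMC; controls given vehicle only. Watched continuously for 4 h, hourly for the next 24 h, then every 8 h through day 7 for deaths or changes. Read-out is survivors/total at 7 days.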

[20] = Half life in Sprague-Dawley rat at 25 mg/kg, po measured upto 24 hrs by HPLC analysis; assay type: ADME, organism-based; details: in vivo; procedure, shortened: as §1
Cytochrome P450 2C19 = Cytochrome P450 2C19 (Homo sapiens, UniProt P33261); test: Inhibition of CYP2C19 (unknown origin); assay type: ADME
Chain of Cytochrome P450 2C19 (P33261 whole entry): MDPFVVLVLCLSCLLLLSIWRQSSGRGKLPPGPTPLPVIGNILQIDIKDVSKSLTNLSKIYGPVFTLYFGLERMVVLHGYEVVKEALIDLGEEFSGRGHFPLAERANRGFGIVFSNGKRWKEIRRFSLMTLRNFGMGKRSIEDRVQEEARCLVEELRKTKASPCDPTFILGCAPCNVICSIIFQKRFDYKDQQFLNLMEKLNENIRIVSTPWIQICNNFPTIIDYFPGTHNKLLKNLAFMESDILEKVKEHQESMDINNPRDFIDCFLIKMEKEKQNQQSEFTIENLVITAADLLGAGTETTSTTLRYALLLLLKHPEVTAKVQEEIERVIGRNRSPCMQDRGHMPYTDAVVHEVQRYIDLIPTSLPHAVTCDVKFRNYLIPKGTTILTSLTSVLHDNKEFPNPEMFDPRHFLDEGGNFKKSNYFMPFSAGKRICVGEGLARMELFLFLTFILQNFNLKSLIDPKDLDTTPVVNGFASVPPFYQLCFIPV

[21] = Half life in Sprague-Dawley rat at 200 mg/kg, po measured upto 24 hrs by HPLC analysis; assay type: ADME, organism-based; details: in vivo; procedure, shortened: as §1
Cytochrome P450 2D6 = Cytochrome P450 2D6 (Homo sapiens, UniProt P10635); test: Inhibition of CYP2D6 (unknown origin); assay type: ADME
Chain of Cytochrome P450 2D6 (P10635 whole entry): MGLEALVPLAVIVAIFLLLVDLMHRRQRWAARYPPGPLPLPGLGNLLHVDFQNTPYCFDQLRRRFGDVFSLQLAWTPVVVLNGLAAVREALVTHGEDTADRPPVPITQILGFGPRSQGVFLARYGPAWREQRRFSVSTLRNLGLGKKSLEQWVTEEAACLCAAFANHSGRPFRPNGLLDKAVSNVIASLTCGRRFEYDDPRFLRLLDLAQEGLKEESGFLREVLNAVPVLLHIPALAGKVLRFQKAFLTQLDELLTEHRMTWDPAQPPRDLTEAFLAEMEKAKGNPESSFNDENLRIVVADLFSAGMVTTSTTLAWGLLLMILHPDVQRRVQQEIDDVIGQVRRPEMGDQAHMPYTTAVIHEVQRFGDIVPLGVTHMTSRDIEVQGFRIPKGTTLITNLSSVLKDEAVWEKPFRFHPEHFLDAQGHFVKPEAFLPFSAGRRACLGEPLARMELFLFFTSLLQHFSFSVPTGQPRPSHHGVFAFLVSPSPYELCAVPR

[22] = Half life in Sprague-Dawley rat at 2.5 mg/kg, iv measured upto 24 hrs by HPLC analysis; assay type: ADME, organism-based; details: in vivo; procedure, shortened: as §1
[23] = AUC (0 to infinity) in ICR mouse at 25 mg/kg, po measured upto 24 hrs by HPLC analysis; assay type: ADME, organism-based; set-up: dose 25 mg/kg, time infinity, route oral; details: in vivo; procedure, shortened: as §2
[24] = Half life in ICR mouse at 25 mg/kg, po measured upto 24 hrs by HPLC analysis; assay type: ADME, organism-based; details: in vivo; procedure, shortened: as §2
[25] = MRT in ICR mouse at 25 mg/kg, po measured upto 24 hrs by HPLC analysis; assay type: ADME, organism-based; details: in vivo; procedure, shortened: as §2
[26] = Mutagenicity in Salmonella typhimurium TA102 in absence of S9 fraction by mini-Ames test; assay type: toxicity; details: salmonella enterica subsp. enterica serovar typhimurium
Cytochrome P450 1A2 = molecular target: T1, Cytochrome P450 1A2 (Homo sapiens, UniProt P05177); test: Inhibition of CYP1A2 (unknown origin); assay type: ADME
T1 sequence (P05177 whole entry): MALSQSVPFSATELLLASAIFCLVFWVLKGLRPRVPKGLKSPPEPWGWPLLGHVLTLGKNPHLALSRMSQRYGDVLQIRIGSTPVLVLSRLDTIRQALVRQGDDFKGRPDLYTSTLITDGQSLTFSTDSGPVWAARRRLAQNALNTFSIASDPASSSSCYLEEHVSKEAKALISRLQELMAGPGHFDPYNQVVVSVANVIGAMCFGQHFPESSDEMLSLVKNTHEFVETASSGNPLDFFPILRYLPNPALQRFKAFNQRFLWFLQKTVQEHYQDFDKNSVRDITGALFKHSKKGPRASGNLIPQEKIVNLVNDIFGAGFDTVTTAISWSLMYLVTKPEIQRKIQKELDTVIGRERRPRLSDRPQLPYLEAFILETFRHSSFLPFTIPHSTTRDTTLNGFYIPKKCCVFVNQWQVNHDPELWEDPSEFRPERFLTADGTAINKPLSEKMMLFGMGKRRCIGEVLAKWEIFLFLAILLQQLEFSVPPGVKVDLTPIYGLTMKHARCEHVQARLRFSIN

[27] = Mutagenicity in Salmonella typhimurium TA102 in presence of S9 fraction by mini-Ames test; assay type: toxicity, subcellular; details: salmonella enterica subsp. enterica serovar typhimurium
[28] = AUC (0 to infinity) in Sprague-Dawley rat at 2.5 mg/kg, iv by HPLC analysis; assay type: ADME, organism-based; set-up: dose 2.5 mg/kg, route intravenous, time infinity; details: in vivo; procedure, shortened: as §1
[29] = Cmax in Sprague-Dawley rat at 50 mg/kg, po measured upto 24 hrs by HPLC analysis; assay type: ADME, organism-based; set-up: dose 50 mg/kg, route oral; details: in vivo; procedure, shortened: as §1
[30] = Tmax in ICR mouse at 25 mg/kg, po measured upto 24 hrs by HPLC analysis; assay type: ADME, organism-based; details: in vivo; procedure, shortened: as §2
[31] = molecular target: Voltage-gated inwardly rectifying potassium channel KCNH2 (Homo sapiens, UniProt Q12809); test: Inhibition of human ERG transfected in HEK293 cells by whole-cell patch clamp method; assay type: cell-based
Chain of Voltage-gated inwardly rectifying potassium channel KCNH2 (Q12809 whole entry): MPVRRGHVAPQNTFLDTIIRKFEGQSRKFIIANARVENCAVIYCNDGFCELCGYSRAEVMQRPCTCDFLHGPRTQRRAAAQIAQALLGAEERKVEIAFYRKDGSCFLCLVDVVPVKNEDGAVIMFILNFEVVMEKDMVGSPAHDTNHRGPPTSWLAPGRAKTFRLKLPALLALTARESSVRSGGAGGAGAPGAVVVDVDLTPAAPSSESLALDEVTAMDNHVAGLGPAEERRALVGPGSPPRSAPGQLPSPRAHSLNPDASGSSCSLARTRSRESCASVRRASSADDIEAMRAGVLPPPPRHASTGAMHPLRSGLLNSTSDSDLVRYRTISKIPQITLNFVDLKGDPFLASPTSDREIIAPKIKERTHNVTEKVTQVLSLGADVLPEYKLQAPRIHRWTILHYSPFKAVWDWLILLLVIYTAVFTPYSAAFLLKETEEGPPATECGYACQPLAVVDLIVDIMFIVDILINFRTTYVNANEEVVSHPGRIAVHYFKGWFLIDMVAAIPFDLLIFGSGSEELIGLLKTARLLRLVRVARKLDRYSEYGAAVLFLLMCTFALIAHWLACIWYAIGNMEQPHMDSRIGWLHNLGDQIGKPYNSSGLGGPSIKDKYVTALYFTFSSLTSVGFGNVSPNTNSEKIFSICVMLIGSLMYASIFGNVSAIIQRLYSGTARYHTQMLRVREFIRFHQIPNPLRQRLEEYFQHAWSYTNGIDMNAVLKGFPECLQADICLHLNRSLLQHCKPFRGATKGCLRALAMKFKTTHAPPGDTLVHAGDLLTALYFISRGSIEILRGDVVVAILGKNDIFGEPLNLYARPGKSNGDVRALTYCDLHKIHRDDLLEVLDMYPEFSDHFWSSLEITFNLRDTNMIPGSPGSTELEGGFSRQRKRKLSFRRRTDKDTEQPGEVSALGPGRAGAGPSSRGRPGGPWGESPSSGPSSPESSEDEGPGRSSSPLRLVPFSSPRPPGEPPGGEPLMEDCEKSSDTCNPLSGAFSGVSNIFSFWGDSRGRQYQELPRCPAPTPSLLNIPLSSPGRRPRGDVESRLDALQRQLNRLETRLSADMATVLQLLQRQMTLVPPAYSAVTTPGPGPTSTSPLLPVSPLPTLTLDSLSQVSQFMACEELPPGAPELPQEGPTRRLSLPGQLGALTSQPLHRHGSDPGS

[32] = Tmax in Sprague-Dawley rat at 25 mg/kg, po measured upto 24 hrs by HPLC analysis; assay type: ADME, organism-based; details: in vivo; procedure, shortened: as §1
[33] = Cmax in Sprague-Dawley rat at 200 mg/kg, po measured upto 24 hrs by HPLC analysis; assay type: ADME, organism-based; set-up: dose 200 mg/kg, route oral; details: in vivo; procedure, shortened: as §1
[34] = system: Mycobacterium tuberculosis; test: Antimycobacterial activity against Mycobacterium tuberculosis H37Rv assessed as reduction in bacterial cell growth by Low-oxygen recovery assay; assay type: functional

O=c1nc(N2CCN(CC3CCCCC3)CC2)sc2c([N+](=O)[O-])cc(C(F)(F)F)cc12 [MACOZINONE]
Activity [1]: Non-Toxic
inhibition at 32 µg/mL [2]: 78%
Cmax [3]: 463 ng/mL
MIC90 [4]: < 0.016 µg/mL
bioavailability [5]: 10.2%
Activity [6]: Non-Toxic
AUC(0-inf) [7]: 1600 ng·h/mL
IC50 (Cytochrome P450 3A4): > 10 µM
AUC(0-inf) [8]: 4720 ng·h/mL
half-life [9]: 4.86 h
bioavailability [10]: 3.82%
IC50 (Cytochrome P450 2C9): > 10 µM
Activity [11]: 2.65 log10CFU
CC50 [12]: > 64 µg/mL
Cmax [13]: 1440 ng/mL
AUC(0-inf) [14]: 3120 ng·h/mL
Tmax [15]: 2.5 h
Tmax [16]: 1.33 h
Cmax [17]: 912 ng/mL
bioavailability [18]: 10.7%
Activity [19]: Non-Toxic
half-life [20]: 4.23 h
IC50 (Cytochrome P450 2C19): 3.77 µM
half-life [21]: 5.76 h
IC50 (Cytochrome P450 2D6): > 10 µM
half-life [22]: 1.64 h
AUC(0-inf) [23]: 1660 ng·h/mL
half-life [24]: 2.78 h
MRT [25]: 3.17 h
Activity [26]: Non-Toxic
IC50 (Cytochrome P450 1A2): > 10 µM
Activity [27]: Non-Toxic
AUC(0-inf) [28]: 1540 ng·h/mL
Cmax [29]: 694 ng/mL
Tmax [30]: 0.25 h
IC50 [31]: 102 µM
Tmax [32]: 0.91 h
Cmax [33]: 804 ng/mL
MIC [34]: > 32 µg/mL
